# According to ChEMBL document CHEMBL1125319, “Synthesis and hypoglycemic activity of substituted 8-(1-piperazinyl)imidazo[1,2-a]pyrazines” (J Med Chem, 1992):
# Activity calls are given as the source filed them. The rule behind the calls is not given here.
# Experiments:
# [1] = molecular target: T1, Alpha-2A adrenergic receptor (Bos taurus, UniProt Q28838); experiment: Binding affinity at Alpha-2 adrenergic receptor in calf cerebral cortex homogenates by [3H]clonidine displacement.; assay type: tissue-based
# T1 sequence (Q28838 whole entry): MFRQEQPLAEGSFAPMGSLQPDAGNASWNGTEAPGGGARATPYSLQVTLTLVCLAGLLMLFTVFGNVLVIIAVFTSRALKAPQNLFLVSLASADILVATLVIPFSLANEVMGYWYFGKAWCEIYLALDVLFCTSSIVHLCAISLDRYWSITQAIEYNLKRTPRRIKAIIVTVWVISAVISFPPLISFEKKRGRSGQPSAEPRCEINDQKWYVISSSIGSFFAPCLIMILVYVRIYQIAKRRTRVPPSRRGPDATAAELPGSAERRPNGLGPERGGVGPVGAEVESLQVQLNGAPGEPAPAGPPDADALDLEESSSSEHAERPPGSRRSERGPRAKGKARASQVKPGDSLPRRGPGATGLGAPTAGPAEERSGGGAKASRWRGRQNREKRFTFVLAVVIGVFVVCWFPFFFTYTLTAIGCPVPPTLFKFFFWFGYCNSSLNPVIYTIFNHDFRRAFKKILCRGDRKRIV
# [2] = Hypoglycemic potency relative to MTP-1403; assay type: functional
# Procedure, shortened: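 ob/ob insulin-resistant hyperglycemic mice on lab chow with free water. Graded oral doses given to groups of 5 mice; glucose load 2 g/kg sc 30 min after dosing, orbital sinus bleed 30 min after the load. Blood glucose compared with a reference standard by parallel-line bioassay, giving potency relative to the standard.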
# Mus musculus [3] = experiment: Ability to lower blood glucose in insulin-resistant hyperglycemic ob/ob mice after 30 mg/kg p.o. administration.; assay type: functional; details: route oral
# [4] = molecular target: T2, Beta-1 adrenergic receptor (Cavia porcellus, UniProt B0FL73); experiment: Binding affinity against Beta-1 adrenergic receptor was measured using [125I]CYP as radioligand; NB= not bound
# [5] = Binding affinity against Alpha-1 adrenergic receptor of calf cerebral cortex homogenates using [3H]prazosin; assay type: tissue-based, Bos taurus
# [6] = molecular target: T2, Beta-1 adrenergic receptor
# [7] = molecular target: Beta-2 adrenergic receptor (Cavia porcellus, UniProt Q8K4Z4)
# [8] = molecular target: T3, Alpha-1A adrenergic receptor (Bos taurus) (UniProt P18130); experiment: Inhibition of binding of [3H]prazosin to Alpha-1 adrenergic receptor in calf cerebral cortex homogenates at 10000 nM; assay type: tissue-based
# T3 sequence (whole entry): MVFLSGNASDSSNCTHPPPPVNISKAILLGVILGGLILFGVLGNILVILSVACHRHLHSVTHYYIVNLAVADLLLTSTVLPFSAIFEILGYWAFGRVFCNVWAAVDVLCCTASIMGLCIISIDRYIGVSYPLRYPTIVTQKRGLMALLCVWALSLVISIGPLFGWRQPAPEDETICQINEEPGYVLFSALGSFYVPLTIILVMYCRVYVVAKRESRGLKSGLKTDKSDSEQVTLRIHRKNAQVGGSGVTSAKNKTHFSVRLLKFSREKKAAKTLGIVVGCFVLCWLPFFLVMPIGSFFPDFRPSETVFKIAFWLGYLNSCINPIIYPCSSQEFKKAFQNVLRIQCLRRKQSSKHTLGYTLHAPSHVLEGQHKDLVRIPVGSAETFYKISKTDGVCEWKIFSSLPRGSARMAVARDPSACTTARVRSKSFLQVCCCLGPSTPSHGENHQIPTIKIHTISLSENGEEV
# Mus musculus [9] = experiment: Compound was evaluated for its ability to lower blood glucose in insulin-resistant hyperglycemic ob/ob mice after peroral administration of 30 mg/kg single dose; NA= not active; assay type: functional, organism-based; parameters: dose 30 mg/kg; details: at 30 mg/kg
# [10] = molecular target: T4, Alpha-1A adrenergic receptor (Bos taurus, UniProt P18130); experiment: Binding affinity against alpha-1 adrenergic receptor was determined in calf cerebral cortex homogenates using [3H]prazosin as radioligand; assay type: tissue-based
# T4 sequence (P18130 whole entry): T3 sequence (whole entry)
# Chain of Beta-2 adrenergic receptor (Q8K4Z4 whole entry): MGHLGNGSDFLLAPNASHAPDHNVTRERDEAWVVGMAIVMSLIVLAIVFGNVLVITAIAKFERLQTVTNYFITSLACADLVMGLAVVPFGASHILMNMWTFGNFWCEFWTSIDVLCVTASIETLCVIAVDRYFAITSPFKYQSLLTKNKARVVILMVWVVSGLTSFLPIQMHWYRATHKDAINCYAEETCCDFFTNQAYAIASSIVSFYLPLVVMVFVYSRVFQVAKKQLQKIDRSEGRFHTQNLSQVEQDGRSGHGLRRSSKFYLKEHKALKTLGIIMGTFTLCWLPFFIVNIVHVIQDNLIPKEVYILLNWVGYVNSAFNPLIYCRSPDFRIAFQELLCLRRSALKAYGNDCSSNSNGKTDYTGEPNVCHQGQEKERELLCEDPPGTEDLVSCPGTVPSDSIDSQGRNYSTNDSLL
# T2 sequence (B0FL73 whole entry): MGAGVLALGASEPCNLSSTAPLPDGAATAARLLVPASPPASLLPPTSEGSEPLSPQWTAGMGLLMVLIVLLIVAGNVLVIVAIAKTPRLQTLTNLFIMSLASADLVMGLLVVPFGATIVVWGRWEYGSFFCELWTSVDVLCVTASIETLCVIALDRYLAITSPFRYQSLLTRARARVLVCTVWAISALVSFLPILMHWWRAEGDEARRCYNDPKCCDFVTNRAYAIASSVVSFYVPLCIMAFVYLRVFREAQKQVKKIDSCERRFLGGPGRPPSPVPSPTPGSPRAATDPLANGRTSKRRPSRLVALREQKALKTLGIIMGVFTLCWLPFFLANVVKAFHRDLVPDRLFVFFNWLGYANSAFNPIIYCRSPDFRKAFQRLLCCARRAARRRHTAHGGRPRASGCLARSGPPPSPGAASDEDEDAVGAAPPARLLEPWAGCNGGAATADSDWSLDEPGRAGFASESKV
SMILES,Ki [1],Relative potency [2],"Blood glucose, percent of control (Mus musculus [3])",Ki [4],Ki [5],Ki [6],Ki [7],inhibition [8],Control (Mus musculus [9]),Ki [10]
CN1CCN(c2nccn3ccnc23)CC1,1020 nM,19,62%,Not Active,,,,,,
Cc1cnc(N2CCNCC2)c2nccn12.Cl,140 nM,17,52%,,2600 nM,360 nM,820 nM,,,
CN1CCN(c2ncc(Br)n3ccnc23)CC1,270 nM,,100%,,,500 nM,,22%,,
CCCc1cnc2c(N3CCNCC3)nccn12.Cl,480 nM,4,59%,,2650 nM,7790 nM,1390 nM,,,
Brc1cnc(N2CCNCC2)c2ncc(Br)n12,11900 nM,,,,,630 nM,,,inactive,
CC1CN=C2C(N3CCNCC3)=NC=CN21.O=C(O)C/C=C\CC(=O)O (stereo not given),1600 nM,,88%,,,,,12%,,
Cc1cn2ccnc(N3CCNCC3)c2n1.Cl,51 nM,32,28%,,,310 nM,,,,
CC(C)c1cnc2c(N3CCNCC3)nccn12.Cl,370 nM,3,60%,,5430 nM,2990 nM,2010 nM,,,
CN1CCN(c2nccn3c(Br)cnc23)CC1,1350 nM,,98%,,,6300 nM,,4%,,
Cl.FCCc1cnc2c(N3CCNCC3)nccn12,,8,56%,,,,,,,
CCc1cnc2c(N3CCNCC3)nccn12.Cl,530 nM,4,54%,,,5000 nM,3240 nM,30%,,
c1cn2ccnc2c(N2CCNCC2)n1,,76,,,3100 nM,400 nM,1700 nM,,,
Brc1cnc(N2CCNCC2)c2nccn12,182 nM,,87%,,1490 nM,170 nM,520 nM,,,
Cl.Cl.Clc1cn2ccnc2c(N2CCNCC2)n1,,> 5,36%,,,,,,,250 nM
Cc1cnc2c(N3CCNCC3)nccn12.Cl,240 nM,11,32%,,1800 nM,2400 nM,2300 nM,,,
Cc1cnc(N2CCN(C)CC2)c2nccn12,81 nM,6,51%,,,2800 nM,,45%,,
Cc1cn2c(C)cnc2c(N2CCNCC2)n1.Cl,620 nM,6,47%,,300 nM,150 nM,250 nM,,,
Cc1cn2ccnc2c(N2CCNCC2)n1.Cl,190 nM,,61%,,500 nM,220 nM,280 nM,,,
Cc1cnc(N2CCNCC2)c2ncc(C)n12.Cl,340 nM,,72%,,,400 nM,,,,
Cl.Clc1cnc2c(N3CCNCC3)nccn12,,,66%,,2780 nM,,,,,
C1=CN2CCN=C2C(N2CCNCC2)=N1.O=C(O)C/C=C\CC(=O)O,870 nM,,71%,,,,,15%,,
